Laboratory results reported in ChEMBL document CHEMBL3627653, “Synthesis and biological evaluation of spiro[cyclopropane-1,3'-indolin]-2'-ones as potential anticancer agents” (Bioorg Med Chem Lett, 2015).
Activity calls are given as the source filed them. The rule behind the calls is not given here.

Columns and labels:
MCF7 [1] = assay: Anticancer activity against human MCF7 cells; type: functional
Summary of the method: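 Human MCF-7 breast cancer cells exposed to compound for 48 h. The IC50 (50% inhibitory concentration) is reported as the average of three individual experiments.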

DU-145 [2] = assay: Anticancer activity against human DU145 cells assessed as reduction in cell viability incubated for 48 hrs by MTT assay; type: functional, cell-based; conditions: DU-145, 48 h
HeLa = assay: Anticancer activity against human HeLa cells assessed as reduction in cell viability incubated for 48 hrs by MTT assay; type: functional, cell-based
HT-29 = assay: Anticancer activity against human HT-29 cells assessed as reduction in cell viability incubated for 48 hrs by MTT assay; type: functional, cell-based; conditions: HT-29, 48 h
A549 = assay: Anticancer activity against human A549 cells assessed as reduction in cell viability incubated for 48 hrs by MTT assay; type: functional, cell-based; conditions: A549, 48 h
MCF7 [3] = assay: Anticancer activity against human MCF7 cells assessed as reduction in cell viability incubated for 48 hrs by MTT assay; type: functional, cell-based; conditions: MCF7, 48 h
DU-145 [4] = assay: Induction of cell cycle arrest in human DU145 cells assessed as accumulation at G0/G1 phase at 1.5 uM incubated for 48 hrs by propidium iodide staining based flow cytometry (reference value: 79.81%); type: functional
DU-145 [5] = assay: Reduction in mitochondrial membrane potential in human DU145 cells at 3 uM incubated for 48 hrs by JC1 dye staining based flow cytometry; type: functional, cell-based
Summary of the method: (§1)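 After 48 h exposure at 1.5 or 3 μM, DU-145 cells were stained with JC-1 to track loss of mitochondrial membrane potential (ΔΨm) and read on a FACScan flow cytometer. Untreated control and nocodazole (1.5 μM) were run alongside.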

DU-145 [6] = assay: Reduction in mitochondrial membrane potential in human DU145 cells assessed as cell level at Q1-upper left quadrant at 3 uM incubated for 48 hrs by JC1 dye staining based flow cytometry (reference value: 1.6%); type: functional; design: scale not given: the % may be the effect or the level left; summary of the method: as §1
DU-145 [7] = assay: Reduction in mitochondrial membrane potential in human DU145 cells assessed as cell level at Q1-upper left quadrant at 1.5 uM incubated for 48 hrs by JC1 dye staining based flow cytometry (reference value: 1.6%); type: functional; design: scale not given: the % may be the effect or the level left; summary of the method: as §1
DU-145 [8] = assay: Reduction in mitochondrial membrane potential in human DU145 cells assessed as cell level at Q1-lower left quadrant at 3 uM incubated for 48 hrs by JC1 dye staining based flow cytometry (reference value: 0.1%); type: functional; design: scale not given: the % may be the effect or the level left; summary of the method: as §1
DU-145 [9] = assay: Reduction in mitochondrial membrane potential in human DU145 cells at 1.5 uM incubated for 48 hrs by JC1 dye staining based flow cytometry; type: functional, cell-based; summary of the method: as §1
DU-145 [10] = assay: Reduction in mitochondrial membrane potential in human DU145 cells assessed as cell level at Q1-lower left quadrant at 1.5 uM incubated for 48 hrs by JC1 dye staining based flow cytometry (reference value: 0.1%); type: functional; design: scale not given: the % may be the effect or the level left; summary of the method: as §1
DU-145 [11] = assay: Induction of apoptosis in human DU145 cells assessed as viable cells level at 3 uM incubated for 48 hrs by Annexin V-FITC and propidium iodide staining based flow cytometry (reference value: 87.88%); type: functional
DU-145 [12] = assay: Induction of apoptosis in human DU145 cells assessed as necrotic cells level at 1.5 uM incubated for 48 hrs by Annexin V-FITC and propidium iodide staining based flow cytometry (reference value: 3.56%); type: functional
DU-145 [13] = assay: Reduction in mitochondrial membrane potential in human DU145 cells assessed as cell level at Q1-upper right quadrant at 1.5 uM incubated for 48 hrs by JC1 dye staining based flow cytometry (reference value: 95.1%); type: functional; design: scale not given: the % may be the effect or the level left; summary of the method: as §1
HEK293 = assay: Cytotoxic activity against human HEK293 cells assessed as reduction in cell viability incubated for 48 hrs by MTT assay; type: cell-based; conditions: HEK293, 48 h
DU-145 [14] = assay: Induction of apoptosis in human DU145 cells assessed as early apoptotic cells level at 3 uM incubated for 48 hrs by Annexin V-FITC and propidium iodide staining based flow cytometry (reference value: 4.73%); type: functional
DU-145 [15] = assay: Induction of cell cycle arrest in human DU145 cells assessed as accumulation at G2/M phase at 1.5 uM incubated for 48 hrs by propidium iodide staining based flow cytometry (reference value: 6.51%); type: functional
DU-145 [16] = assay: Induction of apoptosis in human DU145 cells assessed as viable cells level at 1.5 uM incubated for 48 hrs by Annexin V-FITC and propidium iodide staining based flow cytometry (reference value: 87.88%); type: functional
DU-145 [17] = assay: Induction of apoptosis in human DU145 cells assessed as late apoptotic cells level at 1.5 uM incubated for 48 hrs by Annexin V-FITC and propidium iodide staining based flow cytometry (reference value: 3.83%); type: functional
DU-145 [18] = assay: Induction of cell cycle arrest in human DU145 cells assessed as accumulation at subG1 phase at 3 uM incubated for 48 hrs by propidium iodide staining based flow cytometry (reference value: 9.12%); type: functional
DU-145 [19] = assay: Reduction in mitochondrial membrane potential in human DU145 cells assessed as cell level at Q1-lower right quadrant at 3 uM incubated for 48 hrs by JC1 dye staining based flow cytometry (reference value: 3.1%); type: functional; design: scale not given: the % may be the effect or the level left; summary of the method: as §1
DU-145 [20] = assay: Induction of cell cycle arrest in human DU145 cells assessed as accumulation at G2/M phase at 3 uM incubated for 48 hrs by propidium iodide staining based flow cytometry (reference value: 6.51%); type: functional
DU-145 [21] = assay: Induction of cell cycle arrest in human DU145 cells assessed as accumulation at subG1 phase at 1.5 uM incubated for 48 hrs by propidium iodide staining based flow cytometry (reference value: 9.12%); type: functional
DU-145 [22] = assay: Induction of apoptosis in human DU145 cells assessed as early apoptotic cells level at 1.5 uM incubated for 48 hrs by Annexin V-FITC and propidium iodide staining based flow cytometry (reference value: 4.73%); type: functional
DU-145 [23] = assay: Induction of apoptosis in human DU145 cells assessed as increase in caspase-3 levels level at 1.5 and 3 uM incubated for 48 hrs by ELISA method; type: functional
Summary of the method: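 Caspase-3 levels measured in DU-145 cells after 48 h treatment at 1.5 and 3 μM and expressed relative to untreated control. Data are mean ± SD of two experiments each run in triplicate; significance set at P < 0.005 versus control.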

DU-145 [24] = assay: Induction of apoptosis in human DU145 cells assessed as late apoptotic cells level at 3 uM incubated for 48 hrs by Annexin V-FITC and propidium iodide staining based flow cytometry (reference value: 3.83%); type: functional
DU-145 [25] = assay: Induction of apoptosis in human DU145 cells assessed as necrotic cells level at 3 uM incubated for 48 hrs by Annexin V-FITC and propidium iodide staining based flow cytometry (reference value: 3.56%); type: functional
DU-145 [26] = assay: Induction of cell cycle arrest in human DU145 cells assessed as accumulation at G0/G1 phase at 3 uM incubated for 48 hrs by propidium iodide staining based flow cytometry (reference value: 79.81%); type: functional
DU-145 [27] = assay: Induction of cell cycle arrest in human DU145 cells assessed as accumulation at S phase at 1.5 uM incubated for 48 hrs by propidium iodide staining based flow cytometry (reference value: 1.74%); type: functional
DU-145 [28] = assay: Induction of cell cycle arrest in human DU145 cells assessed as accumulation at S phase at 3 uM incubated for 48 hrs by propidium iodide staining based flow cytometry (reference value: 1.74%); type: functional
DU-145 [29] = assay: Reduction in mitochondrial membrane potential in human DU145 cells assessed as cell level at Q1-upper right quadrant at 3 uM incubated for 48 hrs by JC1 dye staining based flow cytometry (reference value: 95.1%); type: functional; design: scale not given: the % may be the effect or the level left; summary of the method: as §1
DU-145 [30] = assay: Reduction in mitochondrial membrane potential in human DU145 cells assessed as cell level at Q1-lower right quadrant at 1.5 uM incubated for 48 hrs by JC1 dye staining based flow cytometry (reference value: 3.1%); type: functional; design: scale not given: the % may be the effect or the level left; summary of the method: as §1
DU-145 [31] = assay: Anticancer activity against human DU145 cells; type: functional, cell-based

| Structure (SMILES) | GI50 (MCF7 [1]) | IC50 (DU-145 [2]) | IC50 (HeLa) | IC50 (HT-29) | IC50 (A549) | IC50 (MCF7 [3]) | Activity (DU-145 [4]) | Activity (DU-145 [5]) | Activity (DU-145 [7]) | Activity (DU-145 [9]) | Activity (DU-145 [10]) | Activity (DU-145 [12]) | Activity (DU-145 [13]) | Activity (DU-145 [15]) | Activity (DU-145 [16]) | Activity (DU-145 [17]) | Activity (DU-145 [21]) | Activity (DU-145 [22]) | Activity (DU-145 [27]) | Activity (DU-145 [30]) | further results |
| --- | --- | --- | --- | --- | --- | --- | --- | --- | --- | --- | --- | --- | --- | --- | --- | --- | --- | --- | --- | --- | --- |
| CC(=O)N1C(=O)[C@]2(Sc3ncccc3C(=O)N2c2ccccc2)c2cc(Br)ccc21 | 2.13 µM | – | – | – | – | – | – | – | – | – | – | – | – | – | – | – | – | – | – | – | – |
| CN1O[C@@]2(C[C@@H]1c1ccccc1)C(=O)Nc1ccccc12 | 2.6 µM | – | – | – | – | – | – | – | – | – | – | – | – | – | – | – | – | – | – | – | – |
| CCOC(=O)[C@H]1[C@H](C(O)c2ccc(OC)cc2)C12C(=O)Nc1ccccc12 (relative stereo) | – | 1.94 µM | 5.78 µM | 2.29 µM | 27.5 µM | 4.78 µM | – | – | – | – | – | – | – | – | – | – | – | – | – | – | – |
| CCOC(=O)[C@H]1[C@H](C(=O)c2ccccc2)C12C(=O)Nc1ccccc12 (relative stereo) | – | 2.08 µM | 7.5 µM | 3.89 µM | 5.12 µM | 3.98 µM | 2.11% | Active | 2.9% | Active | 0.8% | 0.62% | 89.7% | 2.27% | 4.19% | 78.52% | 7.77% | 56.01% | 16.58% | 6.6% | Activity (DU-145 [6]): 2.2%; Activity (DU-145 [8]): 1.6%; Activity (DU-145 [11]): 17.66%; IC50 (HEK293): 64.6 µM; Activity (DU-145 [14]): 22.15%; Activity (DU-145 [18]): 84.93%; Activity (DU-145 [19]): 11.1%; Activity (DU-145 [20]): 8.93%; fold change (FC) (DU-145 [23]): 2; Activity (DU-145 [24]): 10.12%; Activity (DU-145 [25]): 10.74%; Activity (DU-145 [26]): 4.03%; Activity (DU-145 [28]): 70.57%; Activity (DU-145 [29]): 85.1%; IC50 (DU-145 [31]): 2.08 µM |
| CCOC(=O)[C@H]1[C@H](C(=O)c2ccc(C)cc2)C12C(=O)Nc1ccc(Br)cc12 (relative stereo) | – | 1.86 µM | 16.1 µM | 1.87 µM | 4.56 µM | 3.63 µM | 1.35% | Active | 3.1% | Active | 1.1% | 3.41% | 88.1% | 2.1% | 2.74% | 66.31% | 8.8% | 57.28% | 26.17% | 7.5% | Activity (DU-145 [6]): 2.1%; Activity (DU-145 [8]): 1.8%; Activity (DU-145 [11]): 17%; IC50 (HEK293): 79.4 µM; Activity (DU-145 [14]): 22.98%; Activity (DU-145 [18]): 85.57%; Activity (DU-145 [19]): 12%; Activity (DU-145 [20]): 3.16%; fold change (FC) (DU-145 [23]): 2; Activity (DU-145 [24]): 18.78%; Activity (DU-145 [25]): 11.5%; Activity (DU-145 [26]): 3.4%; Activity (DU-145 [28]): 64.01%; Activity (DU-145 [29]): 84.1% |
| COC(=O)Nc1nc2cc(C(=O)c3cccs3)ccc2[nH]1 [NOCODAZOLE] | – | – | – | – | – | – | 57.63% | – | 2.8% | Active | 1.4% | 3.92% | 87.5% | 26.59% | 81.21% | 5.35% | 9.25% | 9.52% | 5.61% | 8.3% | – |
